Experimental findings from the M2OR odorant receptor database are described below.

Holding throughout (settings): stereoisomer not certain
One test has as its target T1, UniProt Q8VH21.
T1 sequence (whole entry): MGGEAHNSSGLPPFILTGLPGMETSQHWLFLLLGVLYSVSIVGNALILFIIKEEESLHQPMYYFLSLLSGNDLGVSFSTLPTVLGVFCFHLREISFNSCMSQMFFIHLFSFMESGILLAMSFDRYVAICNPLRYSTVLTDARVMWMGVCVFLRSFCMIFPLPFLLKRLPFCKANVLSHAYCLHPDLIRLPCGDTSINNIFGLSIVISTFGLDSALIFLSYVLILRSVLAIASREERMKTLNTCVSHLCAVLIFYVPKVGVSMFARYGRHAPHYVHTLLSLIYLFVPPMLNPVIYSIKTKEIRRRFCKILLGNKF
Put shortly: (§1)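 Assay methods differ from source to source, frequently being transient luciferase assays in mammalian cell lines. For each receptor–molecule pair, the label responsive (active) applies when the original authors judged the measured signal statistically different from baseline, and non-responsive (inactive) applies otherwise.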

Another test concerns the target T2, UniProt Q924H8.
T2 sequence (whole entry): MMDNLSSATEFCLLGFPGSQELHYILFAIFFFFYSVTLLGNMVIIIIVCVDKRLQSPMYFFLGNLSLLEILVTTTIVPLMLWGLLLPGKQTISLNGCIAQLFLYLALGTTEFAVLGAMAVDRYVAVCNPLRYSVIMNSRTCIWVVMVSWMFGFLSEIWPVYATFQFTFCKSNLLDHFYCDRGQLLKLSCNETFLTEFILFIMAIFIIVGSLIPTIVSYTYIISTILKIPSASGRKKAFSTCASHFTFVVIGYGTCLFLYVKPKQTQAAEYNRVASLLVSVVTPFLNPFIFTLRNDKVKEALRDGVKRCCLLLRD
The gist of the method:
as §1

A further test deals with T3, UniProt Q9EPN9.
T3 sequence (whole entry): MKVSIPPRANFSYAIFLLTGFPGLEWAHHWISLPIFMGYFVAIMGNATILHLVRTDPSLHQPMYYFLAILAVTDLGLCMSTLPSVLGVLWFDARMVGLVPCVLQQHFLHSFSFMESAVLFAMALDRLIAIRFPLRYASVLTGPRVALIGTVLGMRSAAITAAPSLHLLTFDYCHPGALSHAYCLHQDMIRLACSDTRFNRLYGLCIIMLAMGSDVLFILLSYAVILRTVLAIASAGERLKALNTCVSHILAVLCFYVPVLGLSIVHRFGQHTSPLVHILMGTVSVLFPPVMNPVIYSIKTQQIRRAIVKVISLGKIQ
The gist of the method:
as §1

A further test has as its target UniProt Q9R0K2. The gist of the method:
as §1

A further test has as its target T4, UniProt Q9WU86.
T4 sequence (whole entry): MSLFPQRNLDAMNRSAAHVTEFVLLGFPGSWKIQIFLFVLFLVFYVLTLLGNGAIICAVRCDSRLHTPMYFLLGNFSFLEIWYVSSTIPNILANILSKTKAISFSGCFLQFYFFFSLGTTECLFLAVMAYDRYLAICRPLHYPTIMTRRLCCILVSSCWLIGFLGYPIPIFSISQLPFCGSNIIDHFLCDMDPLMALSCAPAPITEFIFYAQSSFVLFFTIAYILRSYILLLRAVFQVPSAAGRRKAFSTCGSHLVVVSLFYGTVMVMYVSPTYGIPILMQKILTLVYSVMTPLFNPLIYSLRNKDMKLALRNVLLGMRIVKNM
The gist of the method: as §1

The target in a further test is UniProt Q9WVD9. Put shortly: as §1
The target of the next test is T5, UniProt Q9WVN5.
T5 sequence (whole entry): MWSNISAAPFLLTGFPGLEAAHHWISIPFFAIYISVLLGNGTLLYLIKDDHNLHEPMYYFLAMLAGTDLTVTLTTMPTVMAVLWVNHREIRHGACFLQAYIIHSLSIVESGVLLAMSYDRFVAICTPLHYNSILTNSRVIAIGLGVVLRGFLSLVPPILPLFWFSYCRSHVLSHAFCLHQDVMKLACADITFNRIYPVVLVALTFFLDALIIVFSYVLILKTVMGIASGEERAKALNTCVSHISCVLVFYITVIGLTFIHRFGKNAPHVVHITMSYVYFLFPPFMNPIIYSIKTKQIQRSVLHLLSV
The gist of the method:
as §1

Another test has as its target T6, UniProt Q920P1.
T6 sequence (whole entry): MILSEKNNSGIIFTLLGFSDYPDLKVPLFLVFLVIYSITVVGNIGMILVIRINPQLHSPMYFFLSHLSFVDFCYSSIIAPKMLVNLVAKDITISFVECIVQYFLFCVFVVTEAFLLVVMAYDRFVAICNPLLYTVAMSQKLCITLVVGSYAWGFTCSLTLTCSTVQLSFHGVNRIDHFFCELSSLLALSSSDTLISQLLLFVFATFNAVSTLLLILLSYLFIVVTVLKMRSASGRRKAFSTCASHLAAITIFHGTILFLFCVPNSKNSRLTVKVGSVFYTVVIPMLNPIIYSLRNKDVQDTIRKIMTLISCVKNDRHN
The gist of the method: as §1

A further test addresses T7, UniProt Q920P2.
T7 sequence (whole entry): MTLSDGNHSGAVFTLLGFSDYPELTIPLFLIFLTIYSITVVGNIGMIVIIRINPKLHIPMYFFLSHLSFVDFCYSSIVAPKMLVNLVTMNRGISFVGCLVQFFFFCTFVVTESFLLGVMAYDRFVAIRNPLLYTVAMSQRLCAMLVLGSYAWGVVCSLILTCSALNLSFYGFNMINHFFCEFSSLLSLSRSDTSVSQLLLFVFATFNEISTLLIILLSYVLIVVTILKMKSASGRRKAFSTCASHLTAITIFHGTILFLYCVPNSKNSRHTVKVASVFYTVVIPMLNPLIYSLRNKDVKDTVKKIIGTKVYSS
Put shortly:
as §1

In another test the target is UniProt Q924X8. The gist of the method:
as §1

For another test, the target named is UniProt Q99NH4. Put shortly:
as §1

In a further test the target is UniProt Q9WU94. Put shortly: as §1
For another test, the target named is UniProt Q9WVD7. Put shortly:
as §1

Chain of UniProt Q9WVD9 (Q9WVD9 as listed by the source): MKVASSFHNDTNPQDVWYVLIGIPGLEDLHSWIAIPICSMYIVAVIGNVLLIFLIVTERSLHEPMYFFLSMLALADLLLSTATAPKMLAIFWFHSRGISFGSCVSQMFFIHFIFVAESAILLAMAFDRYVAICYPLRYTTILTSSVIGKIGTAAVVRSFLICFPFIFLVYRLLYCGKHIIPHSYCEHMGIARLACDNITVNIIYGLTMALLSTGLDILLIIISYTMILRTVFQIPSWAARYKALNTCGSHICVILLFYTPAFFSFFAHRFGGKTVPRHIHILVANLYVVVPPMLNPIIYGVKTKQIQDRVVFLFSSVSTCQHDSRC
Chain of UniProt Q9R0K2 (Q9R0K2 as listed by the source): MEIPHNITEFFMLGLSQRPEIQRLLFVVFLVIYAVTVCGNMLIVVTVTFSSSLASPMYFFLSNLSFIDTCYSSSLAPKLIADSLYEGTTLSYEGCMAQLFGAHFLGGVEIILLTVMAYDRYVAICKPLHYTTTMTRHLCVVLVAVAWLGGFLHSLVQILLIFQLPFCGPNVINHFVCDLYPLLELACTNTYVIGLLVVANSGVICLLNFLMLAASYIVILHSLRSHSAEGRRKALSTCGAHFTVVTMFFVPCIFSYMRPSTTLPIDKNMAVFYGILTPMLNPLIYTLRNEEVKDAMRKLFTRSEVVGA
Chain of UniProt Q99NH4 (Q99NH4 as listed by the source): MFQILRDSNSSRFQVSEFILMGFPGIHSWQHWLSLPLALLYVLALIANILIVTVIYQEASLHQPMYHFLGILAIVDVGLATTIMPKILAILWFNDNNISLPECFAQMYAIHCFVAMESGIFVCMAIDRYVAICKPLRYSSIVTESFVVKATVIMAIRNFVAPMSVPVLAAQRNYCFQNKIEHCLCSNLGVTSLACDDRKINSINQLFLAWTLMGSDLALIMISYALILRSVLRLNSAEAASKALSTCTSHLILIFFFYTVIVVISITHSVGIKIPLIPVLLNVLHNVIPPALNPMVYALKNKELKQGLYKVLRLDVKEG
Chain of UniProt Q924X8 (Q924X8 as listed by the source): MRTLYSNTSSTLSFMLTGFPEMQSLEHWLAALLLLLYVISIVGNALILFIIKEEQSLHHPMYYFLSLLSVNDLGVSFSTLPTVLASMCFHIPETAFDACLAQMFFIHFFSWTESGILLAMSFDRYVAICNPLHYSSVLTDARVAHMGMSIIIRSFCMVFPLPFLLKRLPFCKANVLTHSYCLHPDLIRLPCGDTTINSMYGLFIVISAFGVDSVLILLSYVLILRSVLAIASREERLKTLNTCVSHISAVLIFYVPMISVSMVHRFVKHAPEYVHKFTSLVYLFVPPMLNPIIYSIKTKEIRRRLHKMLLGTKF
Chain of UniProt Q9WVD7 (Q9WVD7 as listed by the source): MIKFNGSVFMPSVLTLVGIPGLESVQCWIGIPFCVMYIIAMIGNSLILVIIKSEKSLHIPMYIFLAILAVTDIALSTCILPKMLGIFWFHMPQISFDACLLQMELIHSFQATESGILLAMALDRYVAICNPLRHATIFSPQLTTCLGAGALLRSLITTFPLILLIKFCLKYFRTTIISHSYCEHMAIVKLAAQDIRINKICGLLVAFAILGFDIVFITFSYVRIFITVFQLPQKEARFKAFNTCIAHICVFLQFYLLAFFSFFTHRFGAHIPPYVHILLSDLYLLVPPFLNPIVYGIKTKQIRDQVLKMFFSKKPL
Chain of UniProt Q9WU94 (Q9WU94 as listed by the source): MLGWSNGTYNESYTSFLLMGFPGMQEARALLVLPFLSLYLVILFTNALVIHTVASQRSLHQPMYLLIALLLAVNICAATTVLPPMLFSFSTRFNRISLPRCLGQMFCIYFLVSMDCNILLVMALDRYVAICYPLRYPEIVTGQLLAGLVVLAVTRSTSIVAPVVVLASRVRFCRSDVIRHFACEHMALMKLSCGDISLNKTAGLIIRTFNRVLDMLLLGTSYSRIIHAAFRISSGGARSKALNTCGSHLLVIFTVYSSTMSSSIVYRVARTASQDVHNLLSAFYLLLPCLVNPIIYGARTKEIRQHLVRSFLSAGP

Consider `CSSC`, for which the “odorant receptor agonist call” value with UniProt Q8VH21 and with UniProt Q924H8 was “inactive” each time.
As to `O=c1cc(O)c2ccccc2o1`, the “odorant receptor agonist call” value in the test with UniProt Q8VH21, with UniProt Q924H8, with UniProt Q9EPN9, in the test with UniProt Q9R0K2, with UniProt Q9WU86 and with UniProt Q9WVD9 was “inactive” in each case. In the test with UniProt Q9WVN5, the “odorant receptor agonist call” value was “inactive”.
As to `C=CCOC(=O)Cc1ccccc1`, the “odorant receptor agonist call” value in the test with UniProt Q8VH21, with UniProt Q924H8, with UniProt Q9WU86 and with UniProt Q9WVD9 was “inactive” each time. The “odorant receptor agonist call” value in the test with UniProt Q9EPN9, in the test with UniProt Q9R0K2 and with UniProt Q9WVN5 was “active” throughout.
On to `CCCCCCC(Br)C(=O)O` (stereo unspecified), for which the “odorant receptor agonist call” value in the test with UniProt Q8VH21 and in the test with UniProt Q924H8 was “inactive” each time.
`Oc1ccccc1Br`: the “odorant receptor agonist call” value with UniProt Q8VH21 and with UniProt Q924H8 was “inactive” throughout.
In the case of `COc1ccc(C=O)cc1`, the “odorant receptor agonist call” value with UniProt Q8VH21 and with UniProt Q924H8 was “inactive” throughout.
Turning to `O=Cc1ccccc1`, the “odorant receptor agonist call” value in the test with UniProt Q8VH21 was “active”. Also, in the test with UniProt Q924H8, the “odorant receptor agonist call” value is “inactive”.
With `CC(C=O)Cc1ccc2c(c1)OCO2` (stereo unspecified), the “odorant receptor agonist call” value with UniProt Q8VH21 and in the test with UniProt Q924H8 was “inactive” in each case.
Consider `OCc1ccc2c(c1)OCO2`, for which the “odorant receptor agonist call” value in the test with UniProt Q8VH21 and in the test with UniProt Q924H8 was “inactive” in each case.
`O=Cc1ccc2c(c1)OCO2`: the “odorant receptor agonist call” value with UniProt Q8VH21, with UniProt Q920P1, in the test with UniProt Q920P2 and with UniProt Q924H8 was “inactive” throughout.
In the case of `CCC1CCC(=O)O1` (stereo unspecified), the “odorant receptor agonist call” value in the test with UniProt Q9EPN9, with UniProt Q9R0K2, with UniProt Q9WU86, with UniProt Q9WVD9 and in the test with UniProt Q9WVN5 was “inactive” throughout.
For the molecule `C=CCc1ccc2c(c1)OCO2`, the “odorant receptor agonist call” value in the test with UniProt Q920P1 and in the test with UniProt Q920P2 was “inactive” each time.
Consider `Cc1ccc(OC(=O)Cc2ccccc2)cc1`, for which the “odorant receptor agonist call” value in the test with UniProt Q8VH21 and with UniProt Q924H8 was “inactive” in each case.
Turning to `C=CCc1ccccc1`, the “odorant receptor agonist call” value in the test with UniProt Q920P1, with UniProt Q920P2, with UniProt Q9EPN9, with UniProt Q9R0K2, in the test with UniProt Q9WVD9 and with UniProt Q9WVN5 was “inactive” each time. Further, in the test with UniProt Q9WU86, the “odorant receptor agonist call” value is “active”.
With `O=CC=Cc1ccccc1`, the “odorant receptor agonist call” value with UniProt Q8VH21 and with UniProt Q924H8 was “inactive” each time.
For the molecule `O=C(O)CCCCCCCBr`, the “odorant receptor agonist call” value with UniProt Q924X8, with UniProt Q99NH4 and with UniProt Q9WVD7 was “active” in each case. Also, the “odorant receptor agonist call” value in the test with UniProt Q9WU94 was “inactive”.
For `CCCCC(Br)C(=O)O` (stereo unspecified), the “odorant receptor agonist call” value in the test with UniProt Q8VH21 and in the test with UniProt Q924H8 was “inactive” each time. The “odorant receptor agonist call” value with UniProt Q99NH4 is “active”.
Turning to `C=C(C)C1CC=C(C=O)CC1` (stereo unspecified), the “odorant receptor agonist call” value with UniProt Q8VH21 and with UniProt Q924H8 was “inactive” each time.
`c1ccncc1`: the “odorant receptor agonist call” value in the test with UniProt Q920P1 and with UniProt Q920P2 was “inactive” in each case.
